ChEMBL document CHEMBL2021912, “Synthesis, cytotoxicity and apoptosis of cyclotriphosphazene compounds as anti-cancer agents” (Eur J Med Chem, 2012)
Activity calls are given as the source filed them. No cut-off for these calls is given here.

Experiments:
Escherichia coli = experiment: Antibacterial activity against Escherichia coli ATCC 35218 after 18 to 24 hrs by broth microdilution method; type: functional; conditions: read-out: ID50 (the source's name)
HEp-2 [1] = experiment: Induction of apoptosis in human Hep2 cells assessed as early apoptotic cells level after 24 hrs by annexin V-FITC and propidium iodide staining based flow cytometry; type: functional
How it was run: (§1)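 Hep2 seeded at 2-3 × 10^6 per flask, treated 24 h at several concentrations; cisplatin 200 µM positive control; cells in HEPES pH 7.4/NaCl/CaCl2 buffer stained with annexin V-FITC 100 ng/mL and PI 0.1 µg/mL, 15 min room temperature, dark; flow cytometry quadrants; three experiments in duplicate.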

HEp-2 [2] = experiment: Induction of apoptosis in human Hep2 cells assessed as necrotic cells level after 24 hrs by annexin V-FITC and propidium iodide staining based flow cytometry; type: functional; how it was run: as §1
[3] = (§2) Cytotoxicity against african green monkey Vero cells after 24 hrs at 37 degC by MTT assay; type: cell-based; conditions: chlorocebus sabaeus, Vero cells; read-out: ID50
How it was run: (§3)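 Vero and HT-29 grown in DMEM/10% FBS, Hep2 in EMEM/10% FBS; seeded at 2 × 10^4 (Vero, Hep2) or 3 × 10^4 (HT-29) cells/mL; exposed 24 h to 0.2–50 µg/mL compound, final DMSO 1%; MTT 1 mg/mL 2 h at 37 °C, formazan in DMSO, OD 540 nm; % of DMSO control; ID50 by probit; triplicate wells, three repeats.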

HT-29 [4] = experiment: Cytotoxicity against human HT-29 cells after 24 hrs at 37 degC by MTT assay; type: functional; conditions: for IC50: HT-29, 24 h, read-out: ID50 (the source's name); how it was run: as §3
HEp-2 [5] = experiment: Induction of apoptosis in human Hep2 cells assessed as late apoptotic cells level after 24 hrs by annexin V-FITC and propidium iodide staining based flow cytometry; type: functional; how it was run: as §1
Staphylococcus aureus = experiment: Antibacterial activity against Staphylococcus aureus ATCC 25923 after 18 to 24 hrs by broth microdilution method; type: functional; conditions: read-out: ID50 (the source's name)
HEp-2 [6] = experiment: Cytotoxicity against human Hep2 cells after 24 hrs at 37 degC by MTT assay; type: functional; conditions: for IC50: HEp-2, 24 h, read-out: ID50 (the source's name); how it was run: as §3
Pseudomonas aeruginosa = experiment: Antibacterial activity against Pseudomonas aeruginosa ATCC 27853 after 18 to 24 hrs by broth microdilution method; type: functional; conditions: read-out: ID50 (the source's name)
HEp-2 [7] = experiment: Induction of apoptosis in human Hep2 cells assessed as viable cell level after 24 hrs by annexin V-FITC and propidium iodide staining based flow cytometry; type: functional; how it was run: as §1
Candida albicans = experiment: Antifungal activity against Candida albicans ATCC 10231 after 48 hrs by broth microdilution method; type: functional; conditions: ATCC 10231, 48 h, read-out: ID50 (the source's name)
HT-29 [8] = experiment: Induction of apoptosis in human HT-29 cells assessed as necrotic cells level after 24 hrs by annexin V-FITC and propidium iodide staining based flow cytometry; type: functional
How it was run: as §1, with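 “HT-29” for “Hep2”, “flask in 10% FBS-DMEM,” for “flask,”, “etoposide (12.5–50 µg/mL)” for “cisplatin 200 µM”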

HT-29 [9] = experiment: Induction of apoptosis in human HT-29 cells assessed as early apoptotic cells level after 24 hrs by annexin V-FITC and propidium iodide staining based flow cytometry; type: functional
How it was run: as §1, with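 “HT-29” for “Hep2”, “flask in 10% FBS-DMEM,” for “flask,”, “etoposide (12.5–50 µg/mL)” for “cisplatin 200 µM”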

HT-29 [10] = experiment: Induction of apoptosis in human HT-29 cells assessed as viable cell level after 24 hrs by annexin V-FITC and propidium iodide staining based flow cytometry; type: functional
How it was run: as §1, with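 “HT-29” for “Hep2”, “flask in 10% FBS-DMEM,” for “flask,”, “etoposide (12.5–50 µg/mL)” for “cisplatin 200 µM”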

HT-29 [11] = experiment: Induction of apoptosis in human HT-29 cells assessed as late apoptotic cells level after 24 hrs by annexin V-FITC and propidium iodide staining based flow cytometry; type: functional
How it was run: as §1, with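 “HT-29” for “Hep2”, “flask in 10% FBS-DMEM,” for “flask,”, “etoposide (12.5–50 µg/mL)” for “cisplatin 200 µM”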

Vero = experiment: as §2; type: cell-based; conditions: chlorocebus sabaeus, vero, 24 h; how it was run: as §3

Structure (SMILES) | IC50 (Escherichia coli) [µg/mL] | Activity (HEp-2 [1]) [%] | Activity (HEp-2 [2]) [%] | CC50 at 24 h [3] [µM] | ID50 (HT-29 [4]) | Activity (HEp-2 [5]) [%] | IC50 (Staphylococcus aureus) [µg/mL] | IC50 (HEp-2 [6]) [µM] | IC50 (Pseudomonas aeruginosa) [µg/mL] | Activity (HEp-2 [7]) [%] | IC50 (Candida albicans) [µg/mL] | Activity (HT-29 [8]) [%] | Activity (HT-29 [9]) [%] | Activity (HT-29 [10]) [%] | IC50 (HT-29 [4]) [nM] | ID50 (HEp-2 [6]) | Activity (HT-29 [11]) [%] | ID50 (Vero)
FC1(F)COP2(=NP34=NP5(=N2)NCCCN5CCCCN3CCCN4)OCC1(F)F (stereo unspecified) | > 250 | 60.78 | 1.1 | 5.41 | inactive | 5.34 | > 250 | 3.39 | > 250 | 32.78 | > 250 | – | – | – | – | – | – | –
CC1(C)COP2(=NP(Cl)(Cl)=NP3(=N2)NCCCN3CCCCN2CCCNP23=NP2(=NP(Cl)(Cl)=N3)OCC(C)(C)CO2)OC1 (stereo unspecified) | > 250 | – | – | 2.65 | – | – | > 250 | – | > 250 | – | > 250 | 1.41 | 63.78 | 32.84 | 2750 | inactive | 1.97 | –
ClP1(Cl)=NP2(=NP(Sc3ccccc3)(Sc3ccccc3)=N1)NCCCN2CCCCN1CCCNP12=NP(Sc1ccccc1)(Sc1ccccc1)=NP(Cl)(Cl)=N2 (stereo unspecified) | > 250 | – | – | 3.35 | – | – | > 250 | – | > 250 | – | > 250 | – | – | – | 1960 | inactive | – | –
FC1(F)COP2(=NP(Cl)(Cl)=NP3(=N2)NCCCN3CCCCN2CCCNP23=NP(Cl)(Cl)=NP2(=N3)OCC(F)(F)C(F)(F)CO2)OCC1(F)F (stereo unspecified) | > 250 | – | – | 1.31 | – | – | > 250 | – | > 250 | – | > 250 | 0.8 | 81.42 | 17.25 | 2330 | inactive | 0.53 | –
ClP1(Cl)=NP2(=NP(Nc3ccccc3)(Nc3ccccc3)=N1)NCCCN2CCCCN1CCCNP12=NP(Nc1ccccc1)(Nc1ccccc1)=NP(Cl)(Cl)=N2 (stereo unspecified) | > 250 | – | – | – | inactive | – | > 250 | – | > 250 | – | > 250 | – | – | – | – | inactive | – | Non-toxic
c1ccc(NP2(Nc3ccccc3)=NP34=NP5(=N2)NCCCN5CCCCN3CCCN4)cc1 (stereo unspecified) | > 250 | – | – | 6.55 | – | – | > 250 | – | > 250 | – | > 250 | 1.35 | 80.1 | 18.2 | 4580 | inactive | 0.35 | –
FC1(F)COP2(Cl)=NP(Cl)(=NP3(=N2)NCCCN3CCCCN2CCCNP23=NP2(Cl)=NP(Cl)(=N3)OCC(F)(F)C(F)(F)CO2)OCC1(F)F (stereo unspecified) | > 250 | – | – | 1.61 | inactive | – | > 250 | 2.63 | > 250 | – | > 250 | – | – | – | – | – | – | –
CC1(C)COP2(=NP34=NP5(=N2)NCCCN5CCCCN3CCCN4)OC1 (stereo unspecified) | > 250 | 77.29 | 0 | 5.88 | inactive | 3.32 | > 250 | 3.23 | > 250 | 19.39 | > 250 | – | – | – | – | – | – | –
